Data set [1] concerns the target T1, Metabotropic glutamate receptor 2 (Rattus norvegicus, UniProt P31421). Description: Binding affinity towards metabotropic glutamate receptor 2 of rat expressed in CHO cells was determined by using [3H]MGS-0008. It is filed as cell-based.
The nature of data set [2]: Half-life in rat upon oral dose of 30 mg/kg. More on the design: dose 30 mg/kg, route oral. It is filed as ADME, organism-based. Conditions: in vivo. In short, it runs like this:
(§1)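 Fasted rats were dosed orally at 3, 10 or 30 mg/kg. Plasma concentration-time profiles were measured by LC/ESI-MS/MS. Cmax, Tmax, elimination half-life and AUCinf were derived per dose group and reported as mean ± deviation.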

For data set [3], the target named is T1, Metabotropic glutamate receptor 2. Description: Effective concentration for agonistic activity towards metabotropic glutamate receptor 2 of rat expressed in CHO cells. It is filed as functional, cell-based.
Data set [4] can be described thus: Concentration of compound in brain of rat after 1 hr of oral dose 10 mg/kg. It is filed as ADME, organism-based. More on the design: dose 10 mg/kg, route oral. In a few lines: (§2)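 Rats given a single peroral dose of 10 mg/kg. Plasma and cerebrum were sampled at 1, 3, 6 and 24 h. Concentrations were measured by LC/ESI-MS/MS using an internal standard. Detection limits were 1 ng/mL in plasma and 1.5 ng/g in brain. Tmax, Cmax, terminal half-life (lambda z) and predicted AUCinf were derived from the mean time-course levels.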

Data set [5] can be described thus: Concentration of compound in brain of rat after 3h of oral dose 10 mg/kg. It is filed as ADME, organism-based. More on the design: dose 10 mg/kg, route oral. In a few lines:
as §2

Data set [6] in a line: Concentration of compound in brain of rat after 6 hr of oral dose 10 mg/kg. It is filed as ADME, organism-based. Details: dose 10 mg/kg, route oral. In short, it runs like this:
as §2

Data set [7] is described as follows: Peak plasma concentration in rats upon oral dose of 3 mg/kg. It is filed as ADME, organism-based. Details: dose 3 mg/kg, route oral. Particulars: rat. In short, it runs like this:
as §1

Data set [8] in a line: Peak plasma concentration in rats upon oral dose of 10 mg/kg. It is filed as ADME, organism-based. More on the design: dose 10 mg/kg, route oral. Conditions: rat. In a few lines:
as §1

Data set [9] can be described thus: Peak plasma concentration in rats upon oral dose of 30 mg/kg. Details: dose 30 mg/kg, route oral. It is filed as ADME, organism-based. Conditions: rat. In short, it runs like this:
as §1

The nature of data set [10]: Peak plasma concentration in rat brain upon oral dose of 10 mg/kg. It is filed as ADME, organism-based. More on the design: dose 10 mg/kg, route oral. In a few lines:
as §2

Data set [11] is described as follows: Peak plasma concentration in rat plasma upon oral dose of 10 mg/kg. It is filed as ADME, organism-based. More on the design: dose 10 mg/kg, route oral. In a few lines: as §2
Data set [12] in a line: Half-life in rat plasma upon oral dose of 10 mg/kg. It is filed as ADME, organism-based. More on the design: dose 10 mg/kg, route oral. In a few lines:
as §2

The nature of data set [13]: Concentration of compound in plasma of rat after 1 hr of oral dose 10 mg/kg. It is filed as ADME, organism-based. More on the design: dose 10 mg/kg, route oral. In a few lines:
as §2

Data set [14] can be described thus: Concentration of compound in plasma of rat after 3h of oral dose 10 mg/kg. It is filed as ADME, organism-based. Details: dose 10 mg/kg, route oral. In a few lines: as §2
Data set [15] is described as follows: Concentration of compound in plasma of rat after 6 hr of oral dose 10 mg/kg. It is filed as ADME, organism-based. More on the design: dose 10 mg/kg, route oral. In short, it runs like this:
as §2

The target of data set [16] is Metabotropic glutamate receptor 3 (Rattus norvegicus, UniProt P31422). Description: Binding affinity towards metabotropic glutamate receptor 3 of rat expressed in CHO cells was determined by using [3H]MGS-0008. It is filed as cell-based.
Chain of Metabotropic glutamate receptor 3 (P31422 whole entry): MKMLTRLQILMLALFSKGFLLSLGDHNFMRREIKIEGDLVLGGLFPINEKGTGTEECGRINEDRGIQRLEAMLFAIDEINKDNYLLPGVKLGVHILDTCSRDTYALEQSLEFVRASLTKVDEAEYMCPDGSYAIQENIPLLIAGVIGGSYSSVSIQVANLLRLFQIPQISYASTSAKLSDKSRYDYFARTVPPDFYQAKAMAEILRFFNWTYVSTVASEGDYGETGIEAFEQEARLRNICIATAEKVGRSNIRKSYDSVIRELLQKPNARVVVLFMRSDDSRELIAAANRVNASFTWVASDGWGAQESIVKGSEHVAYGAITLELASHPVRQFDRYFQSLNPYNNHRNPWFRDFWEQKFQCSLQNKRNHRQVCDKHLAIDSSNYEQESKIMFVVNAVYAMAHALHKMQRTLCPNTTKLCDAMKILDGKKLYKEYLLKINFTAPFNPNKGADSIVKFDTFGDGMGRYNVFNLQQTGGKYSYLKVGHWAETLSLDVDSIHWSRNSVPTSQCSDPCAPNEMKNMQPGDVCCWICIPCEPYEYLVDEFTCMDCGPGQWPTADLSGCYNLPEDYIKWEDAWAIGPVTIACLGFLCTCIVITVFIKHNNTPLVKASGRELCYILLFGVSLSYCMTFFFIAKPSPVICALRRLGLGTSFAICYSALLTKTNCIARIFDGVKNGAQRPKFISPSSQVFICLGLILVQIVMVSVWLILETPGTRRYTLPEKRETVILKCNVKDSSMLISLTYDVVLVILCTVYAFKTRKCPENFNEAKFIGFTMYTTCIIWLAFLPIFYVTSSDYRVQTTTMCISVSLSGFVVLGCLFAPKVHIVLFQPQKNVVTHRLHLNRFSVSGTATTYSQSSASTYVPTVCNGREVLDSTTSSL
Data set [17] can be described thus: Maximum time required to achieve peak plasma concentration upon oral dose of 3 mg/kg to rats. It is filed as ADME, organism-based. Details: dose 3 mg/kg, route oral. Conditions: rat. In a few lines:
as §1

Data set [18] is described as follows: Maximum time required to achieve peak plasma concentration upon oral dose of 10 mg/kg to rats. It is filed as ADME, organism-based. More on the design: dose 10 mg/kg, route oral. Conditions: rat. In short, it runs like this:
as §1

The nature of data set [19]: Maximum time required to achieve peak plasma concentration upon oral dose of 30 mg/kg to rats. It is filed as ADME, organism-based. More on the design: dose 30 mg/kg, route oral. Particulars: rat. In short, it runs like this: as §1
Data set [20] in a line: Maximum time required to achieve peak plasma concentration in rat brain upon oral dose of 10 mg/kg. Details: dose 10 mg/kg, route oral. It is filed as ADME, organism-based. In a few lines:
as §2

Data set [21] can be described thus: Maximum time required to achieve peak plasma concentration in rat plasma upon oral dose of 10 mg/kg. It is filed as ADME, organism-based. Details: dose 10 mg/kg, route oral. In short, it runs like this:
as §2

Data set [22] is described as follows: Half-life in rat upon oral dose of 3 mg/kg. It is filed as ADME, organism-based. Details: dose 3 mg/kg, route oral. Particulars: in vivo. In short, it runs like this:
as §1

The nature of data set [23]: Half-life in rat upon oral dose of 10 mg/kg. It is filed as ADME, organism-based. Details: dose 10 mg/kg, route oral. Conditions: in vivo. In a few lines:
as §1

The target in data set [24] is T1, Metabotropic glutamate receptor 2. Description: Concentration required to inhibit metabotropic glutamate receptor 2 activity of rat expressed in CHO cells. It is filed as cell-based.
Data set [25] in a line: Half-life in rat brain upon oral dose of 10 mg/kg. It is filed as ADME, organism-based. Details: dose 10 mg/kg, route oral. In short, it runs like this:
as §2

The nature of data set [26]: Concentration of compound in brain of rat after 24 hr of oral dose 10 mg/kg. More on the design: dose 10 mg/kg, route oral. It is filed as ADME, organism-based. In short, it runs like this: as §2
The nature of data set [27]: Concentration of compound in plasma of rat after 24 hr of oral dose 10 mg/kg. It is filed as ADME, organism-based. More on the design: dose 10 mg/kg, route oral. In short, it runs like this:
as §2

The source of these data is ChEMBL document CHEMBL1138738, “Synthesis, in vitro pharmacology, structure-activity relationships, and pharmacokinetics of 3-alkoxy-2-amino-6-fluorobicyclo[3.1.0]hexane-2,6-dicarboxylic acid derivatives as potent and selective group II metabotropic glutamate receptor antagonists” (J Med Chem, 2004).

Where only a bound is given, the exact number is not on record here.

T1 sequence (P31421 whole entry): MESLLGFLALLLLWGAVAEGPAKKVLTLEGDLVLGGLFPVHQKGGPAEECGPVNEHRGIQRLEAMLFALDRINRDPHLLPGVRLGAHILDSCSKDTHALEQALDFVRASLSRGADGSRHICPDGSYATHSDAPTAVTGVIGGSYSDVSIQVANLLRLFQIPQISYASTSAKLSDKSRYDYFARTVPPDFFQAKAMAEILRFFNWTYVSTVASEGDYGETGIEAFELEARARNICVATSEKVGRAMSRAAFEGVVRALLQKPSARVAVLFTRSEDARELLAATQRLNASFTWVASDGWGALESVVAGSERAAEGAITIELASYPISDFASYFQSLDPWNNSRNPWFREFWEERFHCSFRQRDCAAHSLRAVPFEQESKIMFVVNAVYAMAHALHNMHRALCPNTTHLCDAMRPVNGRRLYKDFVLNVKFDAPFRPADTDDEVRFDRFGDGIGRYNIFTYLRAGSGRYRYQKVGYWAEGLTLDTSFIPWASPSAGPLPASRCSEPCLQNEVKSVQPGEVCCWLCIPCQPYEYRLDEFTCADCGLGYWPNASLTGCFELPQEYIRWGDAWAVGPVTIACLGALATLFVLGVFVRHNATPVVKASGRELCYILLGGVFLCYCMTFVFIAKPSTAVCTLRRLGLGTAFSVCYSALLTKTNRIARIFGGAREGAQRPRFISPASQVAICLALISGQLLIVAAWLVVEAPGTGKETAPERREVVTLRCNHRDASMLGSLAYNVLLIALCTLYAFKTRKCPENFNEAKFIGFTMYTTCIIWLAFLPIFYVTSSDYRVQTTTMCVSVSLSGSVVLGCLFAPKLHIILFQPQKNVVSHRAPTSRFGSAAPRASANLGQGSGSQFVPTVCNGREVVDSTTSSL

A word on the Ki: it is the dissociation constant of the complex between target and ligand, obtained from inhibition or displacement. A low value points to higher affinity. `N[C@]1(C(=O)O)[C@H]2[C@@H](C[C@H]1OCc1cccc(Br)c1)[C@]2(F)C(=O)O` displayed a Ki in data set [1] of 4.71 nM.
The same measure, in the same setting: the figure for `N[C@]1(C(=O)O)[C@H]2[C@@H](C[C@H]1OCc1cccc(C(F)(F)F)c1)[C@]2(F)C(=O)O` is 5.72 nM.
One may read the half-life as the time in which the quantity being followed falls by half. What is called EC50 is the midpoint of the concentration-response curve. High values mean a need for much substance, low ones an effect from little substance. As usually defined, the Cmax is the peak of the concentration-time curve. For orientation: Tmax means the time from dosing to the highest level. On to `N[C@]1(C(=O)O)[C@H]2[C@@H](C[C@H]1OCc1ccc(Cl)cc1)[C@]2(F)C(=O)O`, for which the half-life was 3.28 h in data set [2], 2.5 h in data set [12], 1.67 h in [22] and 3.75 h in data set [23]. This molecule also displayed an EC50 in [3] of over 100000 nM. Moreover, the concentration at 1 h was found to be 2.51 ng/mL in [4] and 176 ng/mL in data set [13]. The concentration at 3 h in data set [5] came to 3.66 ng/mL; in data set [14], 225 ng/mL. The concentration at 6 h in data set [6] was 3.39 ng/mL; in data set [15], 98.2 ng/mL. The Cmax stood at 76.6 ng/mL in [7]; 272 ng/mL in data set [8]; 651 ng/mL in data set [9]; 3.66 ng/mL in data set [10]; 225 ng/mL in data set [11]. Besides, the results for the Ki in data set [1] and in data set [16] were 3.17 nM and 4.77 nM, respectively. Also, the Tmax in [17] came to 1.3 h; in [18], 2.3 h; in data set [19] it was 2.7 h; in [20] it was 3 h; in data set [21], 3 h.
On to `Cc1cccc(CO[C@@H]2C[C@@H]3[C@H]([C@]2(N)C(=O)O)[C@@]3(F)C(=O)O)c1`, for which, in data set [1], the affinity corresponds to a Ki of 4.53 nM.
In data set [1], `N[C@]1(C(=O)O)[C@H]2[C@@H](C[C@H]1OCc1cc(Cl)c(Cl)c(Cl)c1)[C@]2(F)C(=O)O` displayed a Ki of 3.67 nM.
In data set [1], `N[C@@]1(C(=O)O)[C@@H](OCc2ccc(Cl)c(Cl)c2)C[C@@H]2[C@H]1[C@@]2(F)C(=O)O` registered a Ki of 17.1 nM.
The same measure, in the same setting: then `N[C@]1(C(=O)O)[C@H]2[C@@H](C[C@H]1OCc1cc(Cl)ccc1Cl)[C@]2(F)C(=O)O`, with 11.8 nM; and `N[C@]1(C(=O)O)[C@H]2[C@@H](C[C@H]1OCc1c(F)cccc1F)[C@]2(F)C(=O)O`, with 7.02 nM.
In [1], `N[C@]1(C(=O)O)[C@H]2[C@@H](C[C@H]1OCc1ccc(Cl)c(F)c1)[C@]2(F)C(=O)O` displayed a Ki of 4.02 nM.
For the molecule `COc1cccc(CO[C@@H]2C[C@@H]3[C@H]([C@]2(N)C(=O)O)[C@@]3(F)C(=O)O)c1`, the Ki in data set [1] was determined as 5.92 nM.
`N[C@]1(C(=O)O)[C@H]2[C@@H](C[C@H]1OCc1cc(F)ccc1F)[C@]2(F)C(=O)O`: the Ki in data set [1] came out at 14.4 nM.
`N[C@]1(C(=O)O)[C@H]2[C@@H](C[C@H]1OC(c1ccc(Cl)cc1)c1ccc(Cl)cc1)[C@]2(F)C(=O)O` returned a Ki in data set [1] of 3.75 nM.
Same read-out and setting: then `N[C@]1(C(=O)O)[C@H]2[C@@H](C[C@H]1OCc1cccc(C(=O)O)c1)[C@]2(F)C(=O)O`, with 1.06 nM.
The IC50 is the concentration needed to halve the response being measured. A high value points to lower potency. For `N[C@]1(C(=O)O)[C@H]2[C@@H](C[C@H]1OC(c1ccccc1)c1ccccc1)[C@]2(F)C(=O)O`, the half-life in data set [2] was 3.63 h; in data set [25], 9 h; in data set [12], 2.8 h; in data set [22], 1.62 h; in data set [23], 2.2 h. Besides, in [3], the concentration for a half-maximal effect (EC50) was over 100000 nM. In [24], this molecule registered a 50% inhibitory concentration (IC50) of 24.4 nM. The concentration at 6 h in data set [6] amounted to 2.04 ng/mL; in data set [15], 23.1 ng/mL. Moreover, the Cmax in data set [7] stood at 25 ng/mL; in [8], 85.1 ng/mL; in data set [9] it was 312 ng/mL; in data set [10] it was 2.04 ng/mL; in data set [11], 61.3 ng/mL. Moreover, the concentration at 24 h stood at 0.51 ng/mL in data set [26] and 0.2 ng/mL in data set [27]. For the same molecule, in data set [13], the concentration at 1 h came to 61.3 ng/mL. Besides, the concentration at 3 h in data set [14] was 37.6 ng/mL. The values for the Ki in data set [1] and in [16] were 2.58 nM and 3.93 nM, respectively. Besides, the Tmax in [17] was 0.7 h; in [18], 1.8 h; in data set [19] it was 1 h; in [20], 6 h; in data set [21], 1 h.
